Results as given in ChEMBL document CHEMBL3745654, “N-Alkylated arylsulfonamides of (aryloxy)ethyl piperidines: 5-HT(7) receptor selectivity versus multireceptor profile” (Bioorg Med Chem, 2016).
The source made the active and inactive calls. The calls are words filed in the database; no cut-off is given here.

Experiments:
[1] = target: 5-hydroxytryptamine receptor 7 (Homo sapiens, UniProt P34969); test: Displacement of [3H]-5-CT from human 5-HT7B receptor expressed in HEK293 cells incubated for 1 hr; format: cell-based
5-hydroxytryptamine receptor 7, sequence (P34969 whole entry): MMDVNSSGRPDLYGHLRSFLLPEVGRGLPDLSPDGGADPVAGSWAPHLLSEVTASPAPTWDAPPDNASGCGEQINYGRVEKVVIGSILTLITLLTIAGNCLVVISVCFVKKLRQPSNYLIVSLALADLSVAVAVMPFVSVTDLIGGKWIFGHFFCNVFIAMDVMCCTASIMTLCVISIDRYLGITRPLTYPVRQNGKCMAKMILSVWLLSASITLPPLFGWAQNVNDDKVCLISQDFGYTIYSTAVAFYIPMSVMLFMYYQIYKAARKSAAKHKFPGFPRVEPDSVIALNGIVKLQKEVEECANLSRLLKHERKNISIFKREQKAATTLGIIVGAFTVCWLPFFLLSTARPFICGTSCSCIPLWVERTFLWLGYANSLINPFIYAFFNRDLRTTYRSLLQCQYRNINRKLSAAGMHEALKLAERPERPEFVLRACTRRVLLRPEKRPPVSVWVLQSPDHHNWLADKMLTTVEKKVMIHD
Summary of the method: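 Membranes from HEK293 cells stably expressing human 5-HT7b receptor, with [3H]-5-CT (39.2 Ci/mmol). Buffer: 50 mM Tris-HCl, 4 mM MgCl2, pargyline, 0.1% ascorbate. Incubation 1 h at 37 °C, then rapid filtration and counting of filter radioactivity. Non-specific binding defined with 5-HT. Triplicates at 7–8 concentrations (10^-11 to 10^-4 M). Ki by Cheng–Prusoff.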

[2] = target: T1, 5-hydroxytryptamine receptor 1A (Homo sapiens, UniProt P08908); test: Displacement of [3H]-8-OH-DPAT from human 5-HT1A receptor expressed in HEK293 cells incubated for 1 hr; format: cell-based
T1 sequence (P08908 whole entry): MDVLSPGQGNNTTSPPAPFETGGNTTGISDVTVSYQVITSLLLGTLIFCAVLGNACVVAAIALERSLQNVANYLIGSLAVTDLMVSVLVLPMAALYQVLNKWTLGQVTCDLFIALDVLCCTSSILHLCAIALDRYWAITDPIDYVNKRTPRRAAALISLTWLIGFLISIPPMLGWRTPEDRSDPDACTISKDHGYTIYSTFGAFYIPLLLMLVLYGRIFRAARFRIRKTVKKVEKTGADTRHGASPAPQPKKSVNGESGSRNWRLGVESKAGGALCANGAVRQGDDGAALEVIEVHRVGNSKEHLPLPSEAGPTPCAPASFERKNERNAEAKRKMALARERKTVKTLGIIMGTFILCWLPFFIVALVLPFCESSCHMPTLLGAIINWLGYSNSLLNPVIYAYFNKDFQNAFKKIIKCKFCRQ
Summary of the method: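 Membranes from HEK293 cells stably expressing human 5-HT1A receptor, with [3H]-8-OH-DPAT (187 Ci/mmol). Buffer: 50 mM Tris-HCl, 0.1 mM EDTA, 4 mM MgCl2, pargyline, 0.1% ascorbate. Incubation 1 h at room temperature, then filtration. Non-specific binding defined with 5-HT. Triplicates at 7–8 concentrations. Ki by Cheng–Prusoff.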

[3] = target: D(2) dopamine receptor (Homo sapiens, UniProt P14416); test: Displacement of [3H]-Raclopride from human dopamine D2L receptor expressed in HEK293 cells incubated for 1 hr; format: cell-based
D(2) dopamine receptor, sequence (P14416 whole entry): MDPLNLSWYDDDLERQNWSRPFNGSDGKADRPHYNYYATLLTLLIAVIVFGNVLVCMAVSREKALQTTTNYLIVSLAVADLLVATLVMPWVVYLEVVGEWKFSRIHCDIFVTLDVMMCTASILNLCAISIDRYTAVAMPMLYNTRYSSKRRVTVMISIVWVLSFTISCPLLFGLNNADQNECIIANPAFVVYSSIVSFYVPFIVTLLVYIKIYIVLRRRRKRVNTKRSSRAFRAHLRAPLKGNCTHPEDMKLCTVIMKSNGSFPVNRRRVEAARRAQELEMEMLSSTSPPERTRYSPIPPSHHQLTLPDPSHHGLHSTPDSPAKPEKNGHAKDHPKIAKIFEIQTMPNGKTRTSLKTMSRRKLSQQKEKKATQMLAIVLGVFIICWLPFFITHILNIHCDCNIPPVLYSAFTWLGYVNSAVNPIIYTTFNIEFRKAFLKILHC
Summary of the method: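 Membranes from HEK293 cells stably expressing human D2L receptor, with [3H]-raclopride (74.4 Ci/mmol). Buffer: Tris-HCl, EDTA, MgCl2, 120 mM NaCl, 5 mM KCl, 1.5 mM CaCl2, ascorbate. Incubation 1 h at 37 °C, then filtration. Non-specific binding defined with (+)butaclamol. Triplicates at 7–8 concentrations (10^-11 to 10^-4 M). Ki by Cheng–Prusoff.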

[4] = target: 5-hydroxytryptamine receptor 2A (Homo sapiens, UniProt P28223); test: Displacement of [3H]-ketanserin from human 5-HT2A receptor expressed in HEK293 cells incubated for 1 hr; format: cell-based
5-hydroxytryptamine receptor 2A, sequence (P28223 whole entry): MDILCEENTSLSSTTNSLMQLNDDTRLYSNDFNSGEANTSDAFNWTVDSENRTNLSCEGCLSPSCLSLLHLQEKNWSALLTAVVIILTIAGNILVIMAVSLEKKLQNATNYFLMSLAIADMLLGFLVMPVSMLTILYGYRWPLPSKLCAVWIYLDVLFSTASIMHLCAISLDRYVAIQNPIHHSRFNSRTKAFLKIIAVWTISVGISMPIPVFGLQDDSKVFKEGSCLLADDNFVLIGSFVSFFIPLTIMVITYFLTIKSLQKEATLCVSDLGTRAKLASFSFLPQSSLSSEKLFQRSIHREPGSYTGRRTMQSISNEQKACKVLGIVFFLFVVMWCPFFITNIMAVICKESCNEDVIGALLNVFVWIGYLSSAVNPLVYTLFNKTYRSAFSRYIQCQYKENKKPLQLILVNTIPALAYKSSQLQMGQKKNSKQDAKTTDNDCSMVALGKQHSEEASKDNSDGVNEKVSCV
Summary of the method: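 Membranes from HEK293 cells stably expressing human 5-HT2A receptor, with [3H]-ketanserin (66.9 Ci/mmol). Incubation 1 h at 37 °C, then rapid filtration and counting. Triplicates at 7–8 concentrations (10^-11 to 10^-4 M). Ki by Cheng–Prusoff; means of at least three experiments.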

[5] = Intrinsic clearance in mouse liver microsomes at 20 uM at pH 7.4 incubated for 15 mins by UPLC/MS analysis in presence of NADPH; format: ADME; conditions: read-out: CLH
[6] = Half life in mouse liver microsomes at 20 uM at pH 7.4 incubated for 15 mins by UPLC/MS analysis in presence of NADPH; format: ADME
Summary of the method: (§1)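 Compound (20 µM) incubated with mouse liver microsomes (0.2 mg/ml) in 100 mM potassium phosphate, pH 7.4, 37 °C. Reaction started with NADPH-regenerating system; blank without NADPH run in parallel. Sampling at 5, 15, 30 and 60 min (some to 120 min), in duplicate. Levallorphan internal standard; UPLC/MS quantitation. t1/2 from ln % remaining vs time.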

[7] = Metabolic stability in mouse liver microsomes assessed as retention time of compound at 20 uM at pH 7.4 incubated for 15 mins by UPLC/MS analysis in presence of NADPH; format: ADME; conditions: pH 7.4, 0.25 h; summary of the method: as §1
[8] = Drug metabolism in mouse liver microsomes assessed as retention time of N-dealkylated metabolite at 20 uM at pH 7.4 incubated for 15 mins by UPLC/MS analysis in presence of NADPH; format: ADME; conditions: pH 7.4, 0.25 h; summary of the method: as §1
[9] = system: Mus musculus; test: Antidepressant-like activity in Swiss albino mouse assessed as reduction in immobility time at 10 mg/kg, ip dosed 30 mins before test measured after 6 mins by forced swim test; format: functional, organism-based
Summary of the method: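 Male Swiss albino mice (22–26 g), 7–12/group, used once; drug suspended in 1% aqueous Tween 80 just before use, given ip 30 min before test. Blind observer. 6-min swim in a glass cylinder (25 × 10 cm) with 10 cm of water at 23–25 °C. Immobility timed over the final 4 min. Data as mean ± SEM; one-way ANOVA, then Bonferroni vs vehicle.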

[10] = system: Mus musculus; test: Toxicity in Swiss albino mouse assessed as effect on spontaneous locomotor activity at 10 mg/kg, ip dosed 30 mins before test measured after 2 to 6 mins; format: organism-based; conditions: in vivo
Summary of the method: (§2)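 Swiss albino mice given reference drug ip 30 min before testing (citalopram in water; SB-269970 suspended in 1% aqueous Tween 80). Ambulation counted from 2 to 6 min in individual cages by activity monitor.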

[11] = system: Mus musculus; test: Antidepressant-like activity in Swiss albino mouse assessed as reduction in immobility time at 1.25 mg/kg, ip dosed 30 mins before test measured after 6 mins by forced swim test; format: functional, organism-based
Summary of the method: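 Male Swiss albino mice (22–26 g), 7–12/group, used once; drug in distilled water, given ip 30 min before test. Observer blind to treatment. Mice swam 6 min in a glass cylinder (25 cm high, 10 cm diameter) holding 10 cm of water at 23–25 °C. Immobility (floating, only small head-keeping movements) was timed over the last 4 min. One-way ANOVA, then Bonferroni vs vehicle.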

[12] = system: Mus musculus; test: Toxicity in Swiss albino mouse assessed as effect on spontaneous locomotor activity at 1.25 mg/kg, ip dosed 30 mins before test measured after 2 to 6 mins; format: organism-based; conditions: in vivo; summary of the method: as §2
[13] = Drug metabolism in mouse liver microsomes assessed as retention time of hydroxylated metabolite at 20 uM at pH 7.4 incubated for 15 mins by UPLC/MS analysis in presence of NADPH; format: ADME; conditions: pH 7.4, 0.25 h; summary of the method: as §1

SMILES | Ki [1] [nM] | Ki [2] [nM] | Ki [3] [nM] | Ki [4] [nM] | further results
CN(C1CCN(CCOc2ccccc2C(C)(C)C)CC1)S(=O)(=O)c1ccc(F)cc1 | 58 | 9050 | 324 | 1070 | 
Cn1cc(S(=O)(=O)NC2CCN(CCOc3ccccc3-c3ccccc3)CC2)cn1 |  |  |  |  | microsomal CLint at 20 µM [5]: > 200 µL/min/mg; half-life at 20 µM [6]: < 20 min; Retention_time [7]: 4.45 min; Retention_time [8]: 3.85 min
CN(C1CCN(CCOc2ccccc2-c2ccccc2)CC1)S(=O)(=O)c1ccccc1 | 100 | 62 | 52 | 42 | 
CC(C)c1ccccc1OCCN1CCC(N(C)S(=O)(=O)c2ccccc2)CC1 | 9 | 140 | 60 | 264 | 
O=S(=O)(c1ccc(F)cc1)N(CC1CC1)C1CCN(CCOc2ccccc2-c2ccccc2)CC1 | 18 | 342 | 37 | 70 | 
CN(C1CCN(CCOc2ccccc2-c2ccccc2)CC1)S(=O)(=O)c1ccc(F)cc1 | 5 | 30 | 54 | 69 | 
CC(C)c1ccccc1OCCN1CCC(N(CC2CC2)S(=O)(=O)c2cnn(C)c2)CC1 | 56 | 214 | 18 | 378 | 
CC(C)c1ccccc1OCCN1CCC(N(CC2CC2)S(=O)(=O)c2ccc(F)cc2)CC1 | 28 | 249 | 20 | 413 | 
CN(C1CCN(CCOc2ccccc2C(C)(C)C)CC1)S(=O)(=O)c1ccccc1 | 70 | 2350 | 360 | 1250 | 
CC(C)(C)c1ccccc1OCCN1CCC(N(CC2CC2)S(=O)(=O)c2ccc(F)cc2)CC1 | 53 | 14000 | 160 | 1330 | 
CC(C)c1ccccc1OCCN1CCC(N(C)S(=O)(=O)c2cccc(F)c2)CC1 | 18 | 190 | 45 | 230 | 
CC1CCN(CC[C@H]2CCCN2S(=O)(=O)c2cccc(O)c2)CC1 |  |  |  |  | Activity [9]: Active; Activity [10]: Non-toxic
CC(C)c1ccccc1OCCN1CCC(N(CC2CC2)S(=O)(=O)c2cccc(F)c2)CC1 | 56 | 158 | 15 | 429 | 
CC(C)c1ccccc1OCCN1CCC(N(C)S(=O)(=O)c2cnn(C)c2)CC1 | 10 | 346 | 46 | 121 | 
CN(C1CCN(CCOc2ccccc2C(C)(C)C)CC1)S(=O)(=O)c1cccc(F)c1 | 68 | 4510 | 290 | 1930 | 
CN(C)CCCC1(c2ccc(F)cc2)OCc2cc(C#N)ccc21 (stereo not drawn) [CITALOPRAM] |  |  |  |  | Activity [11]: Active; Activity [12]: Non-toxic
Cn1cc(S(=O)(=O)NC2CCN(CCOc3ccccc3C(C)(C)C)CC2)cn1 |  |  |  |  | microsomal CLint at 20 µM [5]: > 200 µL/min/mg; half-life at 20 µM [6]: < 20 min; Retention_time [7]: 4.72 min; Retention_time [13]: 3.62 min
CC(C)c1ccccc1OCCN1CCC(N(C)S(=O)(=O)c2ccc(F)cc2)CC1 | 13 | 180 | 50 | 382 | 
